Published values of several laboratories.
Lines come from different studies, so protocols differ.
Neuronal acetylcholine receptor; alpha3/beta2: Neuronal acetylcholine receptor; alpha3/beta2 (Rattus norvegicus, UniProt P04757+P12390)
AKR1C2: Aldo-keto reductase family 1 member C2 (AKR1C2, Homo sapiens, UniProt P52895)

| Structure (SMILES) | target | observed | mode | method | notes | IC50 |
| --- | --- | --- | --- | --- | --- | --- |
| CNC(=O)c1ccc(-c2cnn3ccc(C(=O)N(C)c4ccc(Cl)c(C(=O)OC)c4)cc23)cc1 | Serine/threonine-protein kinase Nek11 (NEK11, Homo sapiens, UniProt Q8NG66) | enzyme activity | inhibitor | – | – | > 30 µM |
| COc1ccc2[nH]c3c(c2c1)CCN(C)CC3 | Neuronal acetylcholine receptor; alpha3/beta2 | ion current | antagonist | two-electrode voltage clamp | oocytes | 28.3 µM |
| O=C(O)C(F)F | AKR1C2 | enzyme activity | inhibitor | fluorescence | – | > 50 µM |
| COC(=O)c1cc(N(C)C(=O)c2ccn3ncc(-c4ccc(C(=O)O)cc4)c3c2)ccc1Cl | Vascular endothelial growth factor receptor 1 (FLT1, Homo sapiens, UniProt P17948) | enzyme activity | inhibitor | – | – | > 30 µM |
| COc1ccc2c3c([nH]c2c1)CCN(C)CC3 | Neuronal acetylcholine receptor; alpha3/beta2 | ion current | antagonist | two-electrode voltage clamp | oocytes | 27.6 µM |
| O=C(O)C(F)(OC(F)(F)C(F)(F)C(F)(F)F)C(F)(F)F (centres unmarked) | AKR1C2 | enzyme activity | inhibitor | fluorescence | – | 13.8 µM |
| CC[C@H](C)[C@H](NC(C)=O)C(=O)N[C@@H](CCC(=O)O)C(=O)N[C@H](C(=O)N[C@H](C=O)CC(=O)O)[C@@H](C)O | Caspase-4 (Casp4, Mus musculus, UniProt P70343) | enzyme activity | inhibitor | – | – | 0.162 µM |
| O=C(NC[C@H]1C[C@@H]2CCN1C[C@@H]2CN1C[C@@H]2C[C@H](C1)c1cccc(=O)n1C2)c1ccc2c(c1)OCO2 | Atypical kinase COQ8A, mitochondrial (COQ8A, Homo sapiens, UniProt Q8NI60) | ligand displacement | – | TR-FRET | – | 13.7 µM |
